Drawing on ChEMBL document CHEMBL1649291, “ADS-J1 inhibits human immunodeficiency virus type 1 entry by interacting with the gp41 pocket region and blocking fusion-active gp41 core formation” (Antimicrob Agents Chemother, 2009), this text covers inhibition, Activity and IC50 for six molecules.

Calls of active or inactive are those of the source. The calls are words filed in the database; no cut-off is given here. Peptide text beside a SMILES is read from it.

Test [1] deals with Human immunodeficiency virus 1. Particulars: 3B, 1 uM.
Test [2] relates to Human immunodeficiency virus 1. Description: Binding affinity to IQNI7 pocket of HIV1 3B gp41 at 1 uM after 30 mins by SPR assay. (Surface plasmon resonance follows binding to a sensor surface in real time, without labels.)
Test [3] concerns Human immunodeficiency virus 1. Particulars: 3B, 1 uM. This is another data set of the same source.
The test system of test [4] is Human immunodeficiency virus 1. Description: Antiviral activity against HIV1 3B infected in human MT2 cells assessed as inhibition of viral p24 antigen production at 5 uM after 8 hrs by ELISA.
For test [5], the system named is Human immunodeficiency virus 1. Description: Binding affinity to IQ pocket of HIV1 3B gp41 at 1 uM after 30 mins by SPR assay.
In test [6] the test system is MT2. The experiment in a line: Inhibition of to HIV1 3B gp120 binding to CD4-positive human MT2 cells at 10 ug/ml by ELISA. Type of test: cell-based. Particulars: Human immunodeficiency virus 1. (An ELISA detects its analyte on a solid surface through an enzyme-linked reagent.)
Test [7] has as its target C-X-C chemokine receptor type 4 (Homo sapiens) (UniProt P61073). The experiment in a line: Inhibition of MAb12G5 binding to CXCR4 in human CEM cells at 25 uM by ELISA. Type of test: cell-based. Particulars: CCRF-CEM.
The test system of test [8] is Human immunodeficiency virus 1. The experiment in a line: Binding affinity to HIV1 3B gp41 assessed as alteration of structural configuration of N36-C34 complex at 10 to 40 uM after 30 mins by spectroscopy. Put shortly:
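CD spectroscopy in PBS pH 7.2: N36 preincubated with compound or PBS 37°C 30 min, then C34 added and incubated a further 30 min at 37°C; final peptides 10 µM each, compound 40 µM. Spectra at room temperature, 0.1-cm path, blank-subtracted; α-helix content from mean residue ellipticity at 222 nm relative to −33,000 deg cm2 dmol−1.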

Test [9] deals with Human immunodeficiency virus 1. Description: Binding affinity to HIV1 3B gp41 assessed as effect on N36K574D-C34D632K complex formation at 40 to 100 uM after 30 mins by N-PAGE.
The subject of test [10] is Human immunodeficiency virus 1. The experiment in a line: (§1) Inhibition of HIV1 3B gp41 fusion-active core formation after 30 mins by sandwich ELISA. Put shortly:
(§2)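 After 30 min at 37°C, mixtures added to wells coated with anti-6-HB rabbit IgG (10 µg/ml); detected with MAb NC-1, biotin anti-mouse IgG, SA-HRP, TMB at A450. Triplicates; percent inhibition calculated.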

A short description of test [11]: as §1. The arrangement: species or system Human immunodeficiency virus 1. Put shortly: as §2
The subject of test [12] is Human immunodeficiency virus 1. The experiment in a line: Inhibition of HIV1 3B gp41 fusion-active core formation after 30 mins by N-PAGE. Put shortly: (§3)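 Native PAGE: N36 incubated with compound or PBS (or, for the preformed case, N36 with C34) at 37°C 30 min before adding the third component; final peptides 40 µM, compounds 100 µM; further 30 min 37°C. Mixed 1:1 with native sample buffer, run on 18% Tris-glycine gels at 125 V, room temperature, 2 h; Coomassie staining.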

The test system of test [13] is Human immunodeficiency virus 1. The experiment in a line: Antiviral activity against HIV1 3B infected in human MT2 cells assessed as inhibition of viral p24 antigen production at 5 uM after 1 hr by ELISA.
Test [14] relates to Human immunodeficiency virus 1. The experiment in a line: Induction of alteration of preformed structural configuration of N36-C34 complex in HIV1 3B gp41 at 10 to 40 uM after 30 mins by spectroscopy. The method, boiled down: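 Preformed-complex CD control: N36 and C34 incubated together 37°C 30 min, then compound or PBS added for a further 30 min at 37°C; final peptides 10 µM each, compound 40 µM, in PBS pH 7.2. Spectra at room temperature, blank-subtracted; helicity from 222 nm ellipticity versus −33,000 deg cm2 dmol−1.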

Test [15] relates to MT2. The experiment in a line: Inhibition of HIV1 3B gp41-mediated cell-cell fusion between viral envelope expressing virus-infected human H9 cells to human MT2 cells at 10 uM treated before addition of human MT2 cells measured after drug washout by fluorescence assay. In kind it is cell-based. The following applies: Human immunodeficiency virus 1. The method, boiled down:
(§4)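 Dye-transfer fusion: calcein-AM-labeled H9/HIV-1 IIIB cells cocultured with MT-2 cells (1:5) at 37°C for 2 h; compound at 10 µM either present throughout, or preincubated with H9/HIV-1 IIIB or with MT-2 cells 37°C 30 min then removed by two washes before adding partner cells. Fused and unfused labeled cells counted by fluorescence microscopy; triplicates, mean ± SD.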

Test [16] concerns Human immunodeficiency virus 1. The experiment in a line: Inhibition of preformed HIV1 3B gp41 fusion-active core formation at 40 to 100 uM after 30 mins by N-PAGE. Put shortly: as §3
Test [17] can be described thus: Inhibition of PIE7 binding to HIV1 3B gp41 after 30 mins by ELISA. The arrangement: species or system Human immunodeficiency virus 1.
Test [18] concerns Human immunodeficiency virus 1. The experiment in a line: Inhibition of preformed HIV1 3B gp41 fusion-active core formation at 40 to 100 uM after 30 mins by sandwich ELISA.
The test system of test [19] is MT2. Description: Inhibition of HIV1 3B gp41-mediated cell-cell fusion between viral envelope expressing virus-infected human H9 cells to human MT2 cells at 10 uM measured after drug washout by fluorescence assay. Type of test: cell-based. The following applies: Human immunodeficiency virus 1. The method, boiled down:
as §4

In test [20] the test system is MT2. The experiment in a line: Inhibition of HIV1 3B gp41-mediated cell-cell fusion between viral envelope expressing virus-infected human H9 cells to human MT2 cells at 10 uM treated 30 mins before viral infection by fluorescence assay. Type of test: cell-based. The following applies: Human immunodeficiency virus 1.
Test [21] has as its system MT2. Description: Inhibition of HIV1 3B gp41-mediated cell-cell fusion between viral envelope expressing human virus-infected H9 cells to human MT2 cells at 10 uM by fluorescence assay. In kind it is cell-based. Particulars: Human immunodeficiency virus 1. Put shortly: as §4

For orientation: inhibition means the percentage by which the read-out fell short of the control. One may read the IC50 as the concentration that inhibits the measured activity by half. Low values mean inhibition by little substance, high ones a need for much substance.

C-X-C chemokine receptor type 4 (Homo sapiens), sequence (P61073 whole entry): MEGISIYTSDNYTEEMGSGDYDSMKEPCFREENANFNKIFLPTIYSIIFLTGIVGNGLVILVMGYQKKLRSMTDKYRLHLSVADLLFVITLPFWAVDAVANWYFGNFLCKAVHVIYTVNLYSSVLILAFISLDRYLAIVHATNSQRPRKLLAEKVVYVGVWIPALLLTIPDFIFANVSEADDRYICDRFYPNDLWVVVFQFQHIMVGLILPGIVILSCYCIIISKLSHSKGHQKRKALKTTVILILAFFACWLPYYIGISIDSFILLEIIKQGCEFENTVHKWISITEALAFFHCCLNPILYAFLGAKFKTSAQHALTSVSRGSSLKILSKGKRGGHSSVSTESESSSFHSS

Turning to `c1cc(CN2CCCNCCNCCCNCC2)ccc1CN1CCCNCCNCCCNCC1`, in test [1], the inhibition result is “inactive”. In addition, the result in test [2] was inactive. Besides, in [3], the inhibition entry was “Active”.
As for `Cc1cn([C@H]2C[C@H](N=[N+]=[N-])[C@@H](CO)O2)c(=O)[nH]c1=O`, the inhibition entry in test [4] was “inactive”.
Turning to `CC[C@H](C)[C@H](NC(=O)[C@H](CCC(=O)O)NC(=O)[C@H](CC(N)=O)NC(=O)[C@H](CCC(=O)O)NC(=O)[C@@H](NC(=O)[C@H](CCCCN)NC(=O)[C@H](CCCCN)NC(=O)[C@H](CCC(N)=O)NC(=O)[C@H](CCCCN)NC(=O)[C@H](CO)NC(=O)[C@H](CCC(=O)O)NC(=O)[C@@H](NC(=O)[C@H](CCC(=O)O)NC(=O)[C@H](CCC(=O)O)NC(=O)[C@@H](NC(=O)[C@H](CCCCN)NC(=O)[C@H](CC(=O)O)NC(=O)[C@H](CCC(=O)O)NC(=O)[C@@H](NC(=O)[C@H](CCC(N)=O)NC(=O)[C@H](CCCCN)NC(=O)[C@H](CCSC)NC(=O)[C@@H](N)CCCNC(=N)N)[C@@H](C)CC)[C@@H](C)CC)[C@@H](C)CC)[C@@H](C)CC)C(=O)N[C@@H](C)C(=O)N[C@@H](CCCNC(=N)N)C(=O)N[C@H](C(=O)N[C@@H](CCCCN)C(=O)N[C@@H](CCCCN)C(=O)O)[C@@H](C)CC`, in test [5], the result was inactive.
On to `CN1C(=O)[C@@H](c2cc(Cl)c(O)c(Cl)c2)NC(=O)[C@@H]2NC(=O)[C@@H](c3cc(Cl)c(O)c(Cl)c3)NC(=O)[C@H](NC(=O)C(=O)c3cc(Cl)c(O)c(Cl)c3)Cc3c[nH]c4c(cccc34)-c3cc2cc(c3O)Oc2ccc(cc2)C[C@H]1C(=O)N[C@@H](C(=O)O)c1ccc(O)cc1`, for which the inhibition result in the test with MT2 [6] is “Active”.
In the case of `N=C(N)NCCC[C@H](NC(=O)[C@H](CS)NC(=O)[C@H](CCCCN)NC(=O)[C@H](CCCNC(=N)N)NC(=O)[C@H](Cc1ccc(O)cc1)NC(=O)[C@H](CS)NC(=O)[C@H](Cc1ccc(O)cc1)NC(=O)CNC(=O)[C@H](CCCCN)NC(=O)[C@H](Cc1ccc(O)cc1)NC(=O)[C@H](CS)NC(=O)[C@H](CCCCN)NC(=O)[C@H](CCCNC(=N)N)NC(=O)[C@H](Cc1ccc(O)cc1)NC(=O)[C@H](CS)NC(=O)[C@H](Cc1c[nH]c2ccccc12)NC(=O)[C@H](CCCNC(=N)N)NC(=O)[C@@H](N)CCCNC(=N)N)C(=O)O` (H-RRWCYRKCYKGYCYRKCR-OH), the inhibition entry in test [7] is “Active”.
As for `COc1ccc(S(=O)(=O)O)cc1/N=N/c1c(S(=O)(=O)O)cc2cc(Nc3nc(Nc4ccccc4)nc(Nc4cc(C)c(/N=N/c5cc(S(=O)(=O)O)cc6cc(S(=O)(=O)O)cc(O)c56)cc4OC)n3)ccc2c1O`, the outcome in test [8] and in test [2] was Active. The outcome in test [9] and in [14] was inactive. In addition, the inhibition result is “Dose-dependent effect” in [10]; 18% in test [7]; “Dose-dependent effect” in test [12]; 80% with MT2 [15]; 50% with MT2 [19]. For the same molecule, the IC50 in [11] was 3360 nM; in test [17], 680 nM. For the same molecule, the inhibition entry (in test [13]; in the test on MT2 [21]) was “Active” throughout. For the same molecule, the inhibition result (in the test with MT2 [6]; in test [16]; in test [18]; in the test with MT2 [20]) was “inactive” each time.
